Experimental data from ChEMBL document CHEMBL4371006, “Discovery of N-[4-(Quinolin-4-yloxy)phenyl]benzenesulfonamides as Novel AXL Kinase Inhibitors” (J Med Chem, 2018).
Values after ≈ are worked out from the molar mass of the structure shown.

Assays:
[1] = Apparent permeability from apical to basolateral side in human Caco2 cells at 10 uM after 2 hrs by LC-MS/MS analysis; assay type: ADME, cell-based; settings: Caco-2
Summary of the method: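 Caco-2 cells differentiated three weeks in 96-well format, monolayer integrity checked by Lucifer yellow transport. Compound at 10 µM for 2 h; apical buffer HBSS/10 mM HEPES/glucose pH 6.5 with 100 µM Lucifer yellow, basolateral buffer pH 7.4. Papp = (dQ/dt)/C0A; efflux ratio Papp(B→A)/Papp(A→B).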

[2] = Permeability of the compound in 0.025 M phosphate buffer at pH 7.4 assessed drug flux level after 5 hrs by PAMPA; assay type: ADME; settings: pH 7.4, 5 h
Summary of the method: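 PAMPA: donor at 0.5 mM in pH 7.4 0.025 M phosphate buffer, diluted from 1 mM DMSO stock. Filters are coated with 1% phosphatidylcholine in dodecane, and the acceptor is 50% DMSO in phosphate buffer. Incubated 5 h at room temperature with gentle shaking. Donor and acceptor are analyzed by HPLC-UV to calculate Papp. Three plates were run on different days.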

[3] = Solubility of the compound […] after 24 hrs by UV-based HPLC analysis; assay type: physicochemical; settings: DMSO
Summary of the method: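 Solubility in water: DMSO stock aliquots diluted into water, shaken 24 h at room temperature, filtered through 0.45 µm nylon, then quantified by HPLC-UV with a C18 column and 70% ACN. Run in triplicate.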

[4] = Stability in human plasma assessed as parent compound remaining; assay type: ADME, cell-free
[5] = Toxicity in mouse assessed as drug tolerability at 300 mg/kg, po; assay type: organism-based; settings: in vivo
[6] = target: Non-receptor tyrosine-protein kinase TNK1 (Homo sapiens, UniProt Q13470); assay: Binding affinity to TNK1 in SILAC-labeled human MDA-MB-231 cells lysate by mass spectrometry based kinAffinity assay; assay type: subcellular
Summary of the method: (§1)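 MDA-MB-231 lysate applied to KinAffinity matrix of immobilized broadband kinase inhibitors at graded densities to obtain BC50 per target. Competition then run with increasing free compound to give CC50; Kd derived by Cheng-Prusoff. Two competition experiments in parallel to check equilibrium, one with lysate pre-incubated with compound before adding matrix. Quantitation by mass spectrometry.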

Aurora kinase B = Aurora kinase B (Homo sapiens, UniProt Q96GD4); assay: Binding affinity to AURKB in SILAC-labeled human MDA-MB-231 cells lysate by mass spectrometry based kinAffinity assay; assay type: subcellular
Summary of the method: (§2)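 Chemical proteomics: MDA-MB-231 lysate bound to matrix of immobilized broad kinase inhibitors at several densities (BC50), then competed with increasing free compound (CC50); proteins quantified by mass spectrometry, Kd via Cheng-Prusoff. Two competition formats run in parallel to check equilibrium.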

[7] = target: Receptor-interacting serine/threonine-protein kinase 2 (Homo sapiens, UniProt O43353); assay: Binding affinity to RIPK2 in SILAC-labeled human MDA-MB-231 cells lysate by mass spectrometry based kinAffinity assay; assay type: subcellular; summary of the method: as §1
[8] = target: Inhibitor of nuclear factor kappa-B kinase subunit epsilon (Homo sapiens, UniProt Q14164); assay: Binding affinity to IKKE in SILAC-labeled human MDA-MB-231 cells lysate by mass spectrometry based kinAffinity assay; assay type: subcellular; summary of the method: as §2
[9] = target: Ribosomal protein S6 kinase alpha-1 (Homo sapiens, UniProt Q15418); assay: Binding affinity to RPS6KA1 in SILAC-labeled human MDA-MB-231 cells lysate by mass spectrometry based kinAffinity assay; assay type: subcellular; summary of the method: as §1
[10] = target: Serine/threonine-protein kinase/endoribonuclease IRE1 (Homo sapiens, UniProt O75460); assay: Binding affinity to IRE1 in SILAC-labeled human MDA-MB-231 cells lysate by mass spectrometry based kinAffinity assay; assay type: subcellular; summary of the method: as §2
[11] = target: Serine/threonine-protein kinase PLK4 (Homo sapiens, UniProt O00444); assay: Binding affinity to PLK4 in SILAC-labeled human MDA-MB-231 cells lysate by mass spectrometry based kinAffinity assay; assay type: subcellular; summary of the method: as §1
[12] = target: T1, Tyrosine-protein kinase receptor UFO (Homo sapiens, UniProt P30530); assay: Binding affinity to AXL in SILAC-labeled human MDA-MB-231 cells lysate by mass spectrometry based kinAffinity assay; assay type: subcellular; summary of the method: as §2
T1 sequence (P30530 whole entry): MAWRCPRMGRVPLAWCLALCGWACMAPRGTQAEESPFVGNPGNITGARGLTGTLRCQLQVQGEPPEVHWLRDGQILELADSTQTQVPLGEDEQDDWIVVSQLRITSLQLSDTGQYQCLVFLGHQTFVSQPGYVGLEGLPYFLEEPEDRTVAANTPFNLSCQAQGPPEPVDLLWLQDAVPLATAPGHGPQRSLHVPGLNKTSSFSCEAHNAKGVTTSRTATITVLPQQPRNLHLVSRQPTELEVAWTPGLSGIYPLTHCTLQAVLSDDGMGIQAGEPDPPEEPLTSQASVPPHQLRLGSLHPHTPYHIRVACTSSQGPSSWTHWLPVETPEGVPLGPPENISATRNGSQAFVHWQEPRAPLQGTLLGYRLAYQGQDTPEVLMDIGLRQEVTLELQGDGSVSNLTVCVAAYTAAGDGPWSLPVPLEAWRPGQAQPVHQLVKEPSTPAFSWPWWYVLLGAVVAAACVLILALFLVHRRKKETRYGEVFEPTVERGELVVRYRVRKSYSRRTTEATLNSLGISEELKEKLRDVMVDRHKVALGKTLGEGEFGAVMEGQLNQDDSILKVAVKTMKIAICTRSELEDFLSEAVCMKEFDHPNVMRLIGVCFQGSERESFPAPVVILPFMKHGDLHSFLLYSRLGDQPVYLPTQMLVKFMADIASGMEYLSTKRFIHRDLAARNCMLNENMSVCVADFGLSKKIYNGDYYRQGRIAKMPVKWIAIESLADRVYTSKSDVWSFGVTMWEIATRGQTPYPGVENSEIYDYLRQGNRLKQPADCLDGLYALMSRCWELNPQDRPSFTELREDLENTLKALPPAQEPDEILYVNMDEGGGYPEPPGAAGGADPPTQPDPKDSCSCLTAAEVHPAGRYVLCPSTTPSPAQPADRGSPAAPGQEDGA

Aurora kinase A = Aurora kinase A (Homo sapiens, UniProt O14965); assay: Binding affinity to AURKA in SILAC-labeled human MDA-MB-231 cells lysate by mass spectrometry based kinAffinity assay; assay type: subcellular; summary of the method: as §2
[13] = target: 5'-AMP-activated protein kinase subunit beta-1 (Homo sapiens, UniProt Q9Y478); assay: Binding affinity to PRKAB1 in SILAC-labeled human MDA-MB-231 cells lysate by mass spectrometry based kinAffinity assay; assay type: subcellular; summary of the method: as §1
[14] = target: 5'-AMP-activated protein kinase subunit gamma-1 (Homo sapiens, UniProt P54619); assay: Binding affinity to PRKAG1 in SILAC-labeled human MDA-MB-231 cells lysate by mass spectrometry based kinAffinity assay; assay type: subcellular; summary of the method: as §1
[15] = target: Serine/threonine-protein kinase Nek1 (Homo sapiens, UniProt Q96PY6); assay: Binding affinity to NEK1 in SILAC-labeled human MDA-MB-231 cells lysate by mass spectrometry based kinAffinity assay; assay type: subcellular; summary of the method: as §1
[16] = target: Cyclin-G-associated kinase (Homo sapiens, UniProt O14976); assay: Binding affinity to GAK in SILAC-labeled human MDA-MB-231 cells lysate by mass spectrometry based kinAffinity assay; assay type: subcellular; summary of the method: as §2
[17] = target: TRAF family member-associated NF-kappa-B activator (Homo sapiens, UniProt Q92844); assay: Binding affinity to TANK in SILAC-labeled human MDA-MB-231 cells lysate by mass spectrometry based kinAffinity assay; assay type: subcellular; summary of the method: as §1

Chain of Aurora kinase B (Q96GD4 whole entry): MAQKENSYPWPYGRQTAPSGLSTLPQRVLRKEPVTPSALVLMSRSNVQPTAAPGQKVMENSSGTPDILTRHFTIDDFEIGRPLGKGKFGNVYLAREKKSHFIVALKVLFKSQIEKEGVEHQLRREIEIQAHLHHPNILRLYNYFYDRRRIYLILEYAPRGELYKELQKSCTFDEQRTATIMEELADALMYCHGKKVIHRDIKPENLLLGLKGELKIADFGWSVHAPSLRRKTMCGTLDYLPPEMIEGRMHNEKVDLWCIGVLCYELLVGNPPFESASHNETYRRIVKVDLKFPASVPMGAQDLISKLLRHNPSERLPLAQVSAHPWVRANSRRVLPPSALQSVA
Chain of Aurora kinase A (O14965 whole entry): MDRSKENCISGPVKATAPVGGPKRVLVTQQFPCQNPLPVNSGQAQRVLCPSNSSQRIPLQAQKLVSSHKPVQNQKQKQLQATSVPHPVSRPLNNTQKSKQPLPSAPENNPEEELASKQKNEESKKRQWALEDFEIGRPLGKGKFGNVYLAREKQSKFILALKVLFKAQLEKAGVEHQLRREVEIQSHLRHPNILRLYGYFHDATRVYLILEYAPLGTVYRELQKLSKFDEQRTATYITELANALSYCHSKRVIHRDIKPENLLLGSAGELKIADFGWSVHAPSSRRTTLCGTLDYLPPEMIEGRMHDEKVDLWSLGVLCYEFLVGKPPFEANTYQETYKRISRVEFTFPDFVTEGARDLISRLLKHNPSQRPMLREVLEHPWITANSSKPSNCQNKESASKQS
Chain of Inhibitor of nuclear factor kappa-B kinase subunit epsilon (Q14164 whole entry): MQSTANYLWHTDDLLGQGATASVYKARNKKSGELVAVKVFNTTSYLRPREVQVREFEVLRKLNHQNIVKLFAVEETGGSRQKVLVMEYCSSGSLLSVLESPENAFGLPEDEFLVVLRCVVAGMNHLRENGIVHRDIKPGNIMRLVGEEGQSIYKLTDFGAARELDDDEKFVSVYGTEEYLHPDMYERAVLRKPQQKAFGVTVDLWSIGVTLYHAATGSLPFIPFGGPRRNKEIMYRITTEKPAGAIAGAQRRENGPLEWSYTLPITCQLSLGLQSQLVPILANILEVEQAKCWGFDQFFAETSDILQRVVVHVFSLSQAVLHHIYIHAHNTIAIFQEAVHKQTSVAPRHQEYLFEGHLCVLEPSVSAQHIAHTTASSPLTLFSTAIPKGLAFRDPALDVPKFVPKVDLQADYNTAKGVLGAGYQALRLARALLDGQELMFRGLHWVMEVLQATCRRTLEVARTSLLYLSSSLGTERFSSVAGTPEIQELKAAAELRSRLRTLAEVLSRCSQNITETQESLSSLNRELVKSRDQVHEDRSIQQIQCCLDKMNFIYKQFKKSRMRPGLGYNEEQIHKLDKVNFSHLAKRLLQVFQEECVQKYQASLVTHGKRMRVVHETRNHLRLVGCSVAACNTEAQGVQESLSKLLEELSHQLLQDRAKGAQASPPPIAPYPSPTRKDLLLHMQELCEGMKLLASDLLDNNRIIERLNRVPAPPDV
Chain of Serine/threonine-protein kinase/endoribonuclease IRE1 (O75460 whole entry): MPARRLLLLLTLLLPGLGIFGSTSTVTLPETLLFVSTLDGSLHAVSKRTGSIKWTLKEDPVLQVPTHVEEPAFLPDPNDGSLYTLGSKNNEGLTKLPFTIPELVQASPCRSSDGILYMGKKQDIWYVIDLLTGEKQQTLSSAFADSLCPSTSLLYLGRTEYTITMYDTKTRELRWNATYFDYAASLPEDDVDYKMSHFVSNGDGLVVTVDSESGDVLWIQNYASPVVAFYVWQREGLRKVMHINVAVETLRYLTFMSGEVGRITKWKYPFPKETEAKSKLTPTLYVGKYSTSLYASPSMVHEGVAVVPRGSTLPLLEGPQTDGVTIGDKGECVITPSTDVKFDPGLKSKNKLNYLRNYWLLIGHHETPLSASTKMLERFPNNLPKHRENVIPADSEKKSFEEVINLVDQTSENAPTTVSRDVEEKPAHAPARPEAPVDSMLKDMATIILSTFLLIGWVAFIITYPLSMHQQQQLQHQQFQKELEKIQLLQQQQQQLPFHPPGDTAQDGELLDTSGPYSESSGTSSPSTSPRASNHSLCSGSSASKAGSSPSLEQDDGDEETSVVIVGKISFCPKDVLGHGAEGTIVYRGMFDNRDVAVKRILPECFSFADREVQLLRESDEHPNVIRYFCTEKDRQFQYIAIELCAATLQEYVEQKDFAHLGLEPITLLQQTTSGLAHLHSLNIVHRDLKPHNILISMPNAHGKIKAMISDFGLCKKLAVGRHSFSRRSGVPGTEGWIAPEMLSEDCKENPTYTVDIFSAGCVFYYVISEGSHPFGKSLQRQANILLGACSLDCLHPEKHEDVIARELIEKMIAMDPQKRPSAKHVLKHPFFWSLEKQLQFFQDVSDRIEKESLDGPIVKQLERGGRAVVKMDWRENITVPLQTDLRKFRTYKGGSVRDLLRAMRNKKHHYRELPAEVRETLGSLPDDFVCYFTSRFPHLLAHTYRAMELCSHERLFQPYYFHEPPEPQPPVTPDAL
Chain of Serine/threonine-protein kinase Nek1 (Q96PY6 whole entry): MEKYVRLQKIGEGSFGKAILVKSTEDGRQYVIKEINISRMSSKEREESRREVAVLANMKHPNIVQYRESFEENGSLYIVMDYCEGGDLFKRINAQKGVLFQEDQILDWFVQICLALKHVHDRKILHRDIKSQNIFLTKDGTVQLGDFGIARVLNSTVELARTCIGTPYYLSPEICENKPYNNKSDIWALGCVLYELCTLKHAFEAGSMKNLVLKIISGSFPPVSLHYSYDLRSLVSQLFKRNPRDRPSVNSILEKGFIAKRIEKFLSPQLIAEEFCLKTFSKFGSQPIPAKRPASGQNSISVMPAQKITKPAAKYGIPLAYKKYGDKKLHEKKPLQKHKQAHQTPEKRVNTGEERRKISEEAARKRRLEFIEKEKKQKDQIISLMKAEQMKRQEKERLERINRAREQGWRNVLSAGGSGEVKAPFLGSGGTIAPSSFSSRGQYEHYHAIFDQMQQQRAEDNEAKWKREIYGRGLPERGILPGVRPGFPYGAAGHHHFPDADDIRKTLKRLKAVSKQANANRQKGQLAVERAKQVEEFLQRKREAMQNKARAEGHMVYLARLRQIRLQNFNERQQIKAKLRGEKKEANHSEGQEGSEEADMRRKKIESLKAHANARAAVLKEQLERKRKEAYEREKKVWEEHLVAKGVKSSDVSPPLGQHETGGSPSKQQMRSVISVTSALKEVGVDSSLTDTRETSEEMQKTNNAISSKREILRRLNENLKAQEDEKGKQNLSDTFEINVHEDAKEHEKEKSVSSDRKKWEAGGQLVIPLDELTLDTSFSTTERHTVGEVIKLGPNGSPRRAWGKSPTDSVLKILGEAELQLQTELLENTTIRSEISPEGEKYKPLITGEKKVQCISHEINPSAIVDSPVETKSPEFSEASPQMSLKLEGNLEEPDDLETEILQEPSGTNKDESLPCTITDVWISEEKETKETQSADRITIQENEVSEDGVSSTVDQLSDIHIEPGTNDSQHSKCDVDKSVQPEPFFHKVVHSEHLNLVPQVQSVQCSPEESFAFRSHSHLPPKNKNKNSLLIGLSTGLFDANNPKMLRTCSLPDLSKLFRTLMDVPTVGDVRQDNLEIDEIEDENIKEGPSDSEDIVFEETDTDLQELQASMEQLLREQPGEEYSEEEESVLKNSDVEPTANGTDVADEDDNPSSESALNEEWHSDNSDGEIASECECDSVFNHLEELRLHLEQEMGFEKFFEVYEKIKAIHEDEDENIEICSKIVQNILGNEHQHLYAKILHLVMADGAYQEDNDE
Chain of Serine/threonine-protein kinase PLK4 (O00444 whole entry): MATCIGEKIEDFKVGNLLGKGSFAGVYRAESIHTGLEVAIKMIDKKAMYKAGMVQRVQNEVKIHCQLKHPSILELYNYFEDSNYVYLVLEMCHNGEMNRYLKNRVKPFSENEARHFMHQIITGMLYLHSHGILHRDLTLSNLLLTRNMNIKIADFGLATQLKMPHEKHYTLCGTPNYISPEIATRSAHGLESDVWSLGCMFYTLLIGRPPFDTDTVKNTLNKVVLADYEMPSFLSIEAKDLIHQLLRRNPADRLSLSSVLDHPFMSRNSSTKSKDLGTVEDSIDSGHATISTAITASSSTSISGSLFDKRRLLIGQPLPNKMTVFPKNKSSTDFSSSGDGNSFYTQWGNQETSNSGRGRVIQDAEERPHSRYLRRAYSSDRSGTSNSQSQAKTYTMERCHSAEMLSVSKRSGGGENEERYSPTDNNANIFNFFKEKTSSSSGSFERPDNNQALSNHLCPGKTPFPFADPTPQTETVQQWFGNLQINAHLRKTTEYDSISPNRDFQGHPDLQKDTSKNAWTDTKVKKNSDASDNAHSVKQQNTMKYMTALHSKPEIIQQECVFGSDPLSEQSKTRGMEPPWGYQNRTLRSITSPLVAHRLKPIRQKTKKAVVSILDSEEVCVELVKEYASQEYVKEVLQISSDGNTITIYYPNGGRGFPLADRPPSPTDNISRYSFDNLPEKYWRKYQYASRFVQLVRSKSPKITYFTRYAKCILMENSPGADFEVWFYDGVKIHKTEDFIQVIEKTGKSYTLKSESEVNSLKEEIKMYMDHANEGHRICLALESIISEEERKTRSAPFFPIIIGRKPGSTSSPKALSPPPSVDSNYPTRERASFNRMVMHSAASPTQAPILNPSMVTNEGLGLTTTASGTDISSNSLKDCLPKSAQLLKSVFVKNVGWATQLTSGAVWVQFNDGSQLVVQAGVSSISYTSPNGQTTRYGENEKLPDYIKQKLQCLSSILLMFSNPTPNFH
Chain of 5'-AMP-activated protein kinase subunit gamma-1 (P54619 whole entry): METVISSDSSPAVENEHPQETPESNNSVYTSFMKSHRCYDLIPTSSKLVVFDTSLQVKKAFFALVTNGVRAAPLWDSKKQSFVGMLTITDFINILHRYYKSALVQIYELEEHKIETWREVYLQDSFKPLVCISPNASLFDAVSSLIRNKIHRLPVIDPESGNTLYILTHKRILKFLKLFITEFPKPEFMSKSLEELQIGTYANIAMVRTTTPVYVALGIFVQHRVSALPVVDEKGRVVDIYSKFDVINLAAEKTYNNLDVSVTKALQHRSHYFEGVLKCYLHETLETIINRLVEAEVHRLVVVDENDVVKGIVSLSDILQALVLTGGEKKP

| Kd(free) [6] | Kd(free) (Aurora kinase B) | Kd(free) [7] | Kd(free) [8] | Kd(free) [9] | Kd(free) [10] | Kd(free) [11] | Kd(free) [12] | Kd(free) (Aurora kinase A) | Kd(free) [13] | Kd(free) [14] | Kd(free) [15] | Kd(free) [16] | Kd(free) [17] | Compound | Papp A→B at 2 h, 10 µM [1] | permeability [2] | solubility at 24 h [3] | Stability [4] | Activity [5] |
| --- | --- | --- | --- | --- | --- | --- | --- | --- | --- | --- | --- | --- | --- | --- | --- | --- | --- | --- | --- |
| – | – | – | – | – | – | – | – | – | – | – | – | – | – | COc1cc2c(Oc3ccc(NS(=O)(=O)c4cc(F)ccc4F)cc3F)ccnc2cc1OCCCN1CCCC(C)C1 (stereo not drawn) | 2.4 ×10⁻⁶ cm/s | 46.1% | 18 µM (≈ 11.1 µg/mL) | 99.1% | Non-Toxic |
| 14 nM | 34 nM | 17 nM | 122 nM | 5474 nM | 243 nM | 48 nM | 6 nM | 146 nM | 2279 nM | 1871 nM | 5043 nM | 4166 nM | 1567 nM | COc1cc2c(Oc3ccc(NS(=O)(=O)c4c(F)cccc4F)cc3F)ccnc2cc1OCCCN1CCN(C)CC1 | – | – | – | – | – |
| 24 nM | > 69 nM | 43 nM | 282 nM | 3152 nM | 723 nM | 53 nM | 15 nM | 847 nM | 1257 nM | 825 nM | 5146 nM | 2448 nM | 3418 nM | COc1cc2c(Oc3ccc(NS(=O)(=O)c4cc(F)ccc4F)cc3F)ccnc2cc1OCCCN1CCN(C)CC1 | 7.4 ×10⁻⁶ cm/s | 24.3% | 68.8 µM (≈ 42.4 µg/mL) | 96.3% | Non-Toxic |
